The source made the active and inactive calls.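 How the source made its calls, unless noted: active means viability at or under a set limit in both replicates, limit being median viability minus 3 SD (cut at about 48% in these data, passing the limit was not always enough); inconclusive means at or under the limit in just one replicate; inactive means at or above the limit in both replicates.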

Consider 15 molecules from PubChem BioAssay.

Assay [1] can be described thus: reducers of endogenous Her2 protein level, primary screen, SKBR3 breast tumor cells, AlphaScreen, ATP viability (AID 461;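 active means Her2 level under about 52% in both replicate screens, with viability over 70% of control, limit read from the data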;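 on Her2 level: lower value means less Her2 protein in the cells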;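 on viability: percent of carrier control wells set as 100% viability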). To be noted: 18-24 h, measured here: SKBR3 viability, ATP luminescence, at 10 µM. (Alpha assays give light when donor and acceptor beads are brought close together.)
Assay [2] addresses Receptor tyrosine-protein kinase erbB-2 (Homo sapiens) (UniProt P04626). The description is as above. To be noted: 18-24 h, at 10 µM, stronger effect = lower value.
Assay [3] in a line: SK-BR-3 cell growth inhibitors, pilot screen, 24 h, human (AID 572;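 active means viability at or below 10% of carrier control in both of two separate runs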;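 further: compound exposure lasted between 18 and 24 h rather than exactly 24 h; 100% = carrier-treated control wells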). The settings on record: SK-BR-3 viability, CellTiter-Glo luminescence, at 10 µM, stronger effect = lower value. In general terms: In ATP-based viability assays light output follows the ATP content of the culture.
Assay [4] can be described thus: HUVEC growth inhibition – cell-based, human, primary screen (AID 575;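 active means viability at or below 30% in both replicate assays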;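 further: 100% = median of untreated cell wells with 0.1% DMSO on each plate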). The settings on record: HUVEC proliferation, CellTiter-Glo luminescence, 72 h; at 10 µM; stronger effect = lower value. In short, it runs like this: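 Assay system: Primary human umbilical vein endothelial cells | Quantity: 1250 cells per well | Medium: Supplemented EBM, 2% fetal bovine serum | Detection: CellTiter-Glo luminescence measuring cellular ATP | Read-out: % viability vs DMSO wells | Plate: Collagen-coated 384-well format | Times: 72 h exposure, 37 °C, 5% CO2, 30 min RT equilibration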

A short description of assay [5]: growth inhibitors of H69AR lung tumor, primary screen, human, duplicate replicates (AID 580).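 Further: 100% = mean luminescence of untreated wells and 0% = no signal.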 The settings on record: H69AR lung tumor cells viability, ATP luminescence, 72 h; at 10 µM; stronger effect = lower value.
The nature of assay [6]: reversal of MRP1-mediated doxorubicin resistance, pilot screen, H69AR cells, doxorubicin co-treatment (AID 601;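 active means viability loss from added drug above about 55%, and viability with drug at most 40%, in both replicates, limit read from the data, passing the limit was not always enough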). To be noted: CellTiter-Glo, 72 h, at 10 µM; for differential viability (reversal): stronger effect = higher value.
Assay [7] can be described thus: 384-well plate pilot, post-Golgi transport modulator project, inhibition of yeast transport mutant growth (AID 636; in the data active means inhibition above about 31%). The settings on record: absorbance 615 nm, about 18 h, stronger effect = higher value.
The nature of assay [8]: growth suppression of yeast trafficking mutant, preliminary HTS, modulators of trafficking downstream of Golgi apparatus project, 1536-format plate, OD 615 nm (AID 637; in the data active means inhibition above about 30%). The settings on record: yeast transport mutant growth, absorbance 615 nm, 18 h; stronger effect = higher value.
Where [9] appears, read: H69AR cells + 2 uM doxorubicin, measured here: viability with 2 uM doxorubicin, stronger effect = lower value.
The mark [10] stands for this setting: H69AR cells, compound alone cytotoxicity.

Chain of Receptor tyrosine-protein kinase erbB-2 (Homo sapiens) (P04626 whole entry, looked up): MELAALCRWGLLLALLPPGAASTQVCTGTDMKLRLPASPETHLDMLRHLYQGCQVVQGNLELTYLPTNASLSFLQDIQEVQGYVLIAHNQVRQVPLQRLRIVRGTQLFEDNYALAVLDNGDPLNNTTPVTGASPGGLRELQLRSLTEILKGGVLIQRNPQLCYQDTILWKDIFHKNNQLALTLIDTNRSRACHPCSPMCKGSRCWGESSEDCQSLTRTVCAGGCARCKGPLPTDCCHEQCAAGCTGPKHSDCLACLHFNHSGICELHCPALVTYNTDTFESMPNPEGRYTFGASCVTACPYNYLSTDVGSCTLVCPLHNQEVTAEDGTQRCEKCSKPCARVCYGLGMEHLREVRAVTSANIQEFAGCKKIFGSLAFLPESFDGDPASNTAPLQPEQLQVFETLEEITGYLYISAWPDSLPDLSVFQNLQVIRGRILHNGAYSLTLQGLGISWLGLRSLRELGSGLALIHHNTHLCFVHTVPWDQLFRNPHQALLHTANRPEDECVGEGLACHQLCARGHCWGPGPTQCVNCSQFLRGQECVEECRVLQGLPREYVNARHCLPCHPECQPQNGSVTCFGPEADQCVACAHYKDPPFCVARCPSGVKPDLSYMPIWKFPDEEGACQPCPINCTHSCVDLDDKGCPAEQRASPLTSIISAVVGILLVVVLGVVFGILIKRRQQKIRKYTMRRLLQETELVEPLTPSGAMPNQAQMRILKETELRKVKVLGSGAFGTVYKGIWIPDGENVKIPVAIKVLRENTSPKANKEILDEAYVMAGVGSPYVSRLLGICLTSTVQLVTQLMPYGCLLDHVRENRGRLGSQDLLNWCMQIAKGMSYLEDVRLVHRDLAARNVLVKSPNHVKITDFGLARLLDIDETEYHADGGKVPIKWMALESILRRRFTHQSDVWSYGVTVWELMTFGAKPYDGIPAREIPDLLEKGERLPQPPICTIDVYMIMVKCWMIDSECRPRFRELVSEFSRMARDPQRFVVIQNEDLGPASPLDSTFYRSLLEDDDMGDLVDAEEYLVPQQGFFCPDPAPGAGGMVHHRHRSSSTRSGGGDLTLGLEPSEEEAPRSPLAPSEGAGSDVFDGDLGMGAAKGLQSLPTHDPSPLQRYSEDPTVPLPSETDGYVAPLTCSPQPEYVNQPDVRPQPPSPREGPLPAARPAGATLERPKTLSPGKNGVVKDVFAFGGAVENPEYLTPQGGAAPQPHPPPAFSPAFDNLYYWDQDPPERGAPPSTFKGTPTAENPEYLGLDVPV

What is called viability is a read-out of living cells in per cent, often relative to untreated cells. As usually defined, the inhibition is the change of the read-out against control, counted positive when it falls. Consider `COc1ccc(CC(NC(C)=O)C(=O)N2CCN(C(=O)N(C(C)C)C(C)C)CC2)cc1` (stereo not given), for which the viability in assay [1] is 90.5%; in assay [3], 90.5% (inactive); in assay [4] it was 94.5% (inactive); in assay [5] it was 94.2% (inactive); in assay [6] (setting [9]) it was 88.3%; in assay [6] (setting [10]), 94.2%. In addition, the Her2 level in assay [2] was 110% (inactive). In assay [6] (H69AR cells + 2 uM doxorubicin), the differential viability (reversal) is 5.88% (inactive). In addition, the values for the inhibition in assay [7] and in assay [8] were -5.13% (inactive) and -12.8% (inactive), respectively.
On to `COc1ccc(N(CC(=O)NCCSC(C)(C)C)S(C)(=O)=O)c(OC)c1`, for which the viability was 91% in assay [1]; 91% (inactive) in assay [3]; 106% (inactive) in assay [4]; 92.8% (inactive) in assay [5]; 101% in assay [6] (setting [9]); 92.8% in assay [6] (setting [10]). Besides, in assay [2], the Her2 level was 97.5% (inactive). In assay [6] (H69AR cells + 2 uM doxorubicin), the differential viability (reversal) is -8.27% (inactive). For the same molecule, the inhibition is 1.04% (inactive) in assay [7] and 2.62% (inactive) in assay [8].
On to `CCN1C(=O)Cc2cc(S(=O)(=O)N3CCOCC3)ccc21`, for which the viability in assay [1] is 105%; in assay [3], 105% (inactive); in assay [4], 96.1% (inactive); in assay [5] it was 98% (inactive); in assay [6] (setting [9]) it was 100%; in assay [6] (setting [10]) it was 98%. In assay [2], the Her2 level is 110% (inactive). For the same molecule, the differential viability (reversal) in assay [6] (H69AR cells + 2 uM doxorubicin) is -2.08% (inactive). Also, the inhibition in assay [7] is -6.4% (inactive); in assay [8], -0.63% (inactive).
On to `Cc1cc(NC(=O)CCOc2ccccc2)no1`, for which the viability in assay [1] is 85.5%; in assay [3], 85.5% (inactive); in assay [4], 87% (inactive); in assay [5], 88.6% (inactive); in assay [6] (setting [9]), 85.7%; in assay [6] (setting [10]), 88.6%. Moreover, the Her2 level in assay [2] was 96.5% (inactive). Besides, the differential viability (reversal) in assay [6] (H69AR cells + 2 uM doxorubicin) is 2.89% (inactive). The inhibition in assay [7] is -2.34% (inactive); in assay [8], 1% (inactive).
On to `O=C(CSc1nnc(-c2ccncc2)n1-c1ccc(F)cc1)NC(=O)NCc1ccco1`, for which the viability was 132% in assay [1]; 132% (inactive) in assay [3]; 89.1% (inactive) in assay [4]; 86% (inactive) in assay [5]; 87.8% in assay [6] (setting [9]); 86% in assay [6] (setting [10]). For the same molecule, the Her2 level in assay [2] is 89% (inactive). Also, the differential viability (reversal) in assay [6] (H69AR cells + 2 uM doxorubicin) was -1.76% (inactive). For the same molecule, the inhibition is -7.4% (inactive) in assay [7] and -3.97% (inactive) in assay [8].
`O=C(Cn1cnc2c(nnn2Cc2ccc(Cl)cc2)c1=O)NCC1CCCO1` (stereo not given): the viability was 120% in assay [1]; 120% (inactive) in assay [3]; 101% (inactive) in assay [4]; 106% (inactive) in assay [5]; 94.7% in assay [6] (setting [9]); 106% in assay [6] (setting [10]). For the same molecule, the Her2 level in assay [2] is 78% (inactive). In addition, the differential viability (reversal) in assay [6] (H69AR cells + 2 uM doxorubicin) was 10.8% (inactive). The results for the inhibition in assay [7] and in assay [8] were -10.1% (inactive) and -1.27% (inactive), respectively.
As to `CSCC[C@@H](Nc1nc(-c2ccccc2)nc2c1oc1ccccc12)C(=O)O`, the viability in assay [1] is 91%; in assay [3], 91% (inactive); in assay [4] it was 84.2% (inactive); in assay [5], 93.8% (inactive); in assay [6] (setting [9]), 95.1%; in assay [6] (setting [10]), 93.8%. The Her2 level in assay [2] was 75% (inactive). The differential viability (reversal) in assay [6] (H69AR cells + 2 uM doxorubicin) is -1.28% (inactive). Besides, the inhibition was -7.43% (inactive) in assay [7] and -0.82% (inactive) in assay [8].
As to `Cc1cc(C)nc(SCc2nnc(SCc3ccccc3Cl)o2)n1`, the viability in assay [1] was 80%; in assay [3] it was 80% (inactive); in assay [4], 93.8% (inactive); in assay [5] it was 79.5% (inactive); in assay [6] (setting [9]), 81.5%; in assay [6] (setting [10]), 79.5%. Moreover, the Her2 level in assay [2] is 78.5% (inactive). Moreover, the differential viability (reversal) in assay [6] (H69AR cells + 2 uM doxorubicin) is -1.99% (inactive). For the same molecule, the inhibition in assay [7] is -3.29% (inactive); in assay [8] it was 1.82% (inactive).
For the molecule `CCC(=O)NC1(C(F)(F)F)C(=O)NC(C)=C1C#N` (stereo not given), the viability in assay [1] is 102%; in assay [3], 102% (inactive); in assay [4] it was 101% (inactive); in assay [5], 97.9% (inactive); in assay [6] (setting [9]), 92.7%; in assay [6] (setting [10]), 97.9%. Besides, in assay [2], the Her2 level is 84.5% (inactive). For the same molecule, the differential viability (reversal) in assay [6] (H69AR cells + 2 uM doxorubicin) is 5.2% (inactive). Besides, the inhibition in assay [7] was -4.74% (inactive); in assay [8], 1.59% (inactive).
Regarding `CCCC(O)(CCN(C)C)c1ccc(OC)cc1` (stereo not given), the viability in assay [1] was 89%; in assay [3] it was 89% (inactive); in assay [4] it was 98.5% (inactive); in assay [5], 88.3% (inactive); in assay [6] (setting [9]) it was 84%; in assay [6] (setting [10]), 88.3%. The Her2 level in assay [2] is 79.5% (inactive). In addition, the differential viability (reversal) in assay [6] (H69AR cells + 2 uM doxorubicin) is 4.26% (inactive). Also, the inhibition is -0.26% (inactive) in assay [7] and 0.48% (inactive) in assay [8].
Regarding `COc1ccc(CCNC(=O)C2CCN(Cc3nc(-c4cccc(Cl)c4)oc3C)CC2)cc1OC`, the viability was 83.5% in assay [1]; 83.5% (inactive) in assay [3]; 47.9% (inactive) in assay [4]; 73.4% (inactive) in assay [5]; 101% in assay [6] (setting [9]); 73.4% in assay [6] (setting [10]). The Her2 level in assay [2] was 81.5% (inactive). Moreover, in assay [6] (H69AR cells + 2 uM doxorubicin), the differential viability (reversal) was -27.2% (inactive). In addition, the inhibition in assay [7] is -5.13% (inactive); in assay [8], -1.45% (inactive).
In the case of `C=CCN1C(=O)C2(C(C#N)=C(N)Oc3n[nH]c(CCC)c32)c2ccccc21` (stereo not given), the viability in assay [1] was 108%; in assay [3], 108% (inactive); in assay [4], 100% (inactive); in assay [5], 87.8% (inactive); in assay [6] (setting [9]), 84.8%; in assay [6] (setting [10]), 87.8%. In assay [2], the Her2 level is 103% (inactive). The differential viability (reversal) in assay [6] (H69AR cells + 2 uM doxorubicin) was 2.95% (inactive). The figures for the inhibition in assay [7] and in assay [8] were -4.55% (inactive) and 0% (inactive), respectively.
Regarding `O=C(COC(=O)CCC(=O)c1cccs1)NCc1ccco1`, the viability in assay [1] was 98%; in assay [3], 98% (inactive); in assay [4] it was 89.3% (inactive); in assay [5], 79.8% (inactive); in assay [6] (setting [9]), 77.3%; in assay [6] (setting [10]) it was 79.8%. Also, in assay [2], the Her2 level is 109% (inactive). Besides, the differential viability (reversal) in assay [6] (H69AR cells + 2 uM doxorubicin) was 2.55% (inactive). Besides, the values for the inhibition in assay [7] and in assay [8] were -3.59% (inactive) and -1.5% (inactive), respectively.
As to `CC(Oc1ccccc1)C(=O)N1CCCc2ccccc21` (stereo not given), the viability was 101% in assay [1]; 101% (inactive) in assay [3]; 95.4% (inactive) in assay [4]; 94.3% (inactive) in assay [5]; 89.8% in assay [6] (setting [9]); 94.3% in assay [6] (setting [10]). For the same molecule, the Her2 level in assay [2] was 104% (inactive). For the same molecule, the differential viability (reversal) in assay [6] (H69AR cells + 2 uM doxorubicin) is 4.51% (inactive). Further, the inhibition in assay [7] was -1.76% (inactive); in assay [8], -4.33% (inactive).
On to `O=C(Nc1ccc(N2CCOCC2)cc1)c1cccc(S(=O)(=O)N2CCCC2)c1`, for which the viability in assay [1] was 88.5%; in assay [3], 88.5% (inactive); in assay [4] it was 96.8% (inactive); in assay [5], 98.4% (inactive); in assay [6] (setting [9]), 93.1%; in assay [6] (setting [10]) it was 98.4%. Moreover, the Her2 level in assay [2] is 85% (inactive). Besides, the differential viability (reversal) in assay [6] (H69AR cells + 2 uM doxorubicin) is 5.26% (inactive). Besides, the inhibition was -5% (inactive) in assay [7] and -2% (inactive) in assay [8].
